Laboratory results reported in ChEMBL document CHEMBL3603753, “Carbamoyl Triazoles, Known Serine Protease Inhibitors, Are a Potent New Class of Antimalarials” (J Med Chem, 2015).
Values after ≈ are worked out from the molar mass of the structure shown. Active and inactive are the calls of the source. The calls are words filed in the database; no cut-off is given here.

How the values were obtained:
[1] = system: Plasmodium berghei; test: Antimalarial activity against Plasmodium berghei infected in orally dosed mouse model of malaria infection; assay type: functional; details: po
How it was run: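 Mice infected with P. berghei; compound given orally (p.o.) as 2 doses of 50 mg kg⁻¹.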

[2] = system: Plasmodium falciparum; test: Antimalarial activity against Plasmodium falciparum 3D7 infected in erythrocytes incubated for 72 hrs by [3H]hypoxanthine incorporation assay; assay type: functional, organism-based
[3] = target: Albumin (Homo sapiens, UniProt P02768); test: Binding affinity to HSA; assay type: ADME; details: human serum albumin (HSA), read-out: PB (converted)
[4] = Half life in human liver microsomes; assay type: ADME
[5] = system: Blood; test: Stability in CD1 mouse blood at 10 mM after 0.5 to 2 hrs by UPLC-MS/MS method; assay type: ADME, tissue-based; details: 10000 µM
[6] = system: Liver microsome; test: Intrinsic clearance in human liver microsomes; assay type: ADME
[7] = target: T1, Subtilisin-like protease 1 (Plasmodium falciparum, UniProt O61142); test: Inhibition of Plasmodium falciparum recombinant SUB1 using SERA4st1F-6R12 substrate incubated for 55 mins by fluorescence spectrophotometry
T1 sequence (O61142 whole entry): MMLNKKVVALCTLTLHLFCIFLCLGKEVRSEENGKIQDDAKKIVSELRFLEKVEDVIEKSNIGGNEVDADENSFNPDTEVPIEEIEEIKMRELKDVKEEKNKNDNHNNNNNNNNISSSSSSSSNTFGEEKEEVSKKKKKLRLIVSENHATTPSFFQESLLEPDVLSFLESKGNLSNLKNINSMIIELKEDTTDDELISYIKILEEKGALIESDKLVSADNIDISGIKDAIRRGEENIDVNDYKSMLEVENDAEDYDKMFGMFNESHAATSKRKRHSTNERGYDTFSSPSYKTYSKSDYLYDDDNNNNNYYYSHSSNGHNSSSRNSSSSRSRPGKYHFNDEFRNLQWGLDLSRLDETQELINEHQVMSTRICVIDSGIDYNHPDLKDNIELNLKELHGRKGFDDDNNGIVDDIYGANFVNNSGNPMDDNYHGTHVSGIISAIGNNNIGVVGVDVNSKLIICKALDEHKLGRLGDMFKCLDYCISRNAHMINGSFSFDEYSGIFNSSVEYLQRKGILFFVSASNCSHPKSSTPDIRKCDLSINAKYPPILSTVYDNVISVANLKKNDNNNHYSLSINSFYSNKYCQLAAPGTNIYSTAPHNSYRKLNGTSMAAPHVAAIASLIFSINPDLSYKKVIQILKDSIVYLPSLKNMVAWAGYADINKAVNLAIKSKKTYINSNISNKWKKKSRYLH

[8] = system: Plasma; test: Stability in CD1 mouse plasma at 10 mM after 0.5 to 2 hrs by UPLC-MS/MS method; assay type: ADME, cell-free; details: 10000 µM
[9] = system: Plasmodium falciparum; test: Antimalarial activity against Plasmodium falciparum assessed as time duration for 99.9% parasite killing at 10 times antimalarial IC50 level over 48 hrs; assay type: functional
How it was run: (§1)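 Parasite reduction ratio assay on P. falciparum with compound at 10× its Pf IC₅₀. Viable parasite decrease is followed over one life cycle (48 h), giving log₁₀ PRR and the time needed to kill 99.9% of parasites (PCT99.9%).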

[10] = system: Plasmodium falciparum; test: Antimalarial activity against Plasmodium falciparum 3D7 infected in erythrocytes incubated for 48 hrs by [3H]hypoxanthine incorporation assay; assay type: functional, organism-based
[11] = target: Voltage-gated inwardly rectifying potassium channel KCNH2 (Homo sapiens, UniProt Q12809); test: Inhibition of human ERG by QPatch assay
[12] = Kinetic solubility of the compound by chemoluminescent nitrogen detection kinetic solubility assay; assay type: physicochemical; details: read-out: Kinetic_solubility
[13] = system: Plasma; test: Stability in CD1 mouse plasma at 10 mM in presence of serine protease inhibitor PMSF after 0.5 to 2 hrs by UPLC-MS/MS method; assay type: ADME, cell-free; details: 10000 µM
[14] = system: HepG2; test: Cytotoxicity against human HepG2 cells; assay type: cell-based
[15] = system: Plasmodium falciparum; test: Antimalarial activity against Plasmodium falciparum assessed as parasite reduction ratio at 10 times antimalarial IC50 level over 48 hrs; assay type: functional; how it was run: as §1
[16] = target: Dipeptidyl peptidase 4 (Homo sapiens, UniProt P27487); test: Inhibition of DPP4 (unknown origin)
[17] = Passive permeability by PAMPA method; assay type: ADME; details: read-out: permeability
[18] = Inhibition of CYP3A (unknown origin) by 4VR metabolism assay; assay type: ADME, Homo sapiens
[19] = Half life in mouse liver microsomes; assay type: ADME
[20] = Inhibition of CYP3A (unknown origin) by 4VG metabolism assay; assay type: ADME, Homo sapiens
[21] = system: Plasmodium falciparum; test: Antimalarial activity against Plasmodium falciparum 3D7 infected in erythrocytes incubated for 24 hrs by [3H]hypoxanthine incorporation assay; assay type: functional, organism-based
[22] = system: Plasmodium falciparum; test: Antimalarial activity against Plasmodium falciparum infected in erythrocytes assessed as young trophozoites level at 10 times antimalarial IC50 level incubated for 24 and 48 hrs by Giemsa staining based microsocpy
[23] = system: Plasmodium falciparum; test: Antimalarial activity against Plasmodium falciparum infected in humanized SCID mouse model of malaria infection assessed as induction of abnormal trophozoites with hemozoin granules and pyknotic cells in parasite at 217 mg/kg, po measured 96 hrs post dose by microscopic and flow cytometry method; assay type: functional, organism-based
How it was run: (§2)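 P. falciparum-infected humanized mice, standard four-day test; compound given orally at several doses, vehicle (n = 4) and oral chloroquine 10 mg·kg⁻¹ (n = 2) as controls. Parasitemia followed per mouse. Peripheral blood sampled 96 h after starting treatment and analysed by microscopy and by flow cytometry gating infected human erythrocytes.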

[24] = system: Plasmodium falciparum; test: Antimalarial activity against Plasmodium Plasmodium falciparum infected in orally dosed humanized SCID mouse model of malaria infection; assay type: functional; details: po; how it was run: as §2
[25] = system: Blood; test: Drug level in blood of Plasmodium falciparum infected humanized SCID mouse model of malaria infection at 217 mg/kg, po measured 96 hrs post dose; assay type: ADME, organism-based; details: in vivo
[26] = system: Plasmodium falciparum; test: Antimalarial activity against Plasmodium falciparum infected in humanized SCID mouse model of malaria infection assessed as induction of altered rings in parasite at 217 mg/kg, po measured 96 hrs post dose by microscopic and flow cytometry method; assay type: functional, organism-based; how it was run: as §2
[27] = system: Plasmodium falciparum; test: Antimalarial activity against Plasmodium falciparum infected in humanized SCID mouse model of malaria infection assessed as induction of phenotypic changes in parasite at 217 mg/kg, po measured 96 hrs post dose by microscopic and flow cytometry method; assay type: functional, organism-based; how it was run: as §2

Sequence of Albumin (P02768 whole entry): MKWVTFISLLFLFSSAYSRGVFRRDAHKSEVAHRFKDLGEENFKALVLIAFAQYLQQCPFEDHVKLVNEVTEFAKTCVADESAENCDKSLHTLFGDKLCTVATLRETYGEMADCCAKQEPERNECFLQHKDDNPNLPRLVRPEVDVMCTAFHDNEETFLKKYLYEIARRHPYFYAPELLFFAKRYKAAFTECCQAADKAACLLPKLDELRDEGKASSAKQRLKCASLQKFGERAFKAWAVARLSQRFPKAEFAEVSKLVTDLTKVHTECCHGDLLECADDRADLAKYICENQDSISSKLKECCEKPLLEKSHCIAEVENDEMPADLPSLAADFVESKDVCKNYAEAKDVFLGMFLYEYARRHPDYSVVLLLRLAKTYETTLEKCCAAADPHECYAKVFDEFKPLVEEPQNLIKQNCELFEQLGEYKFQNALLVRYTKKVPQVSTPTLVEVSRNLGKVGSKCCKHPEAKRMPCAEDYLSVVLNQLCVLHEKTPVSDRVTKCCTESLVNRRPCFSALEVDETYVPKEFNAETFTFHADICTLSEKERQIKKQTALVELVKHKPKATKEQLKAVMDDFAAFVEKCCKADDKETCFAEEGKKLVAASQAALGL
Sequence of Voltage-gated inwardly rectifying potassium channel KCNH2 (Q12809 whole entry): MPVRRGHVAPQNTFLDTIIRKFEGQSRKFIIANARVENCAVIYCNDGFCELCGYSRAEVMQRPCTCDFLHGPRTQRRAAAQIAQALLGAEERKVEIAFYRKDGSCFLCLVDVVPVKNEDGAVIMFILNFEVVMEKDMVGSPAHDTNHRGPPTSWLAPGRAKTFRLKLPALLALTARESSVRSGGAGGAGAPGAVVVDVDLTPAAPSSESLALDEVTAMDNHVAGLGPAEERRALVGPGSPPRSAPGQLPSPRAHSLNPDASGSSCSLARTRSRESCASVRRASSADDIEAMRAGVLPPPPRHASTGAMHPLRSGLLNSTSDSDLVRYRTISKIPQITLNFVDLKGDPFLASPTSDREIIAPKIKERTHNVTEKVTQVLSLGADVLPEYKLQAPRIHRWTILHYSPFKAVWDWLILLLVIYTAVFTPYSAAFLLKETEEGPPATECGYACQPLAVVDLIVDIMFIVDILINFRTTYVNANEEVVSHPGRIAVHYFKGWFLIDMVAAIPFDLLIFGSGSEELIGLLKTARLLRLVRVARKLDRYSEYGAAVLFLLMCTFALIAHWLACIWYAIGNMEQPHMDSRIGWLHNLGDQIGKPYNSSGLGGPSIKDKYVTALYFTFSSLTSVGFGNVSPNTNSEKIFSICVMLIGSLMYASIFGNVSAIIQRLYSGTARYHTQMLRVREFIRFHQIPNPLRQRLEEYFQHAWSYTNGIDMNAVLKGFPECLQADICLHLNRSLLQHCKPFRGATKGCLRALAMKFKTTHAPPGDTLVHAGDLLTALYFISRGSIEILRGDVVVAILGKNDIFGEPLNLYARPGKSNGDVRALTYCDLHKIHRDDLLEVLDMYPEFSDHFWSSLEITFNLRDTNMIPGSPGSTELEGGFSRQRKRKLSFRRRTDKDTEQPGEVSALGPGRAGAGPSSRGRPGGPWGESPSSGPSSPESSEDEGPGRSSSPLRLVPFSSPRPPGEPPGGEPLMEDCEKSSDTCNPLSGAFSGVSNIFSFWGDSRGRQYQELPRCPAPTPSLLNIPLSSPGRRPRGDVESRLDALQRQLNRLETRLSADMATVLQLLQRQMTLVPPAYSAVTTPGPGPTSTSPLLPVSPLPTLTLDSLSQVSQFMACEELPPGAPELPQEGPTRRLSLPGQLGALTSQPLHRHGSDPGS
Sequence of Dipeptidyl peptidase 4 (P27487 whole entry): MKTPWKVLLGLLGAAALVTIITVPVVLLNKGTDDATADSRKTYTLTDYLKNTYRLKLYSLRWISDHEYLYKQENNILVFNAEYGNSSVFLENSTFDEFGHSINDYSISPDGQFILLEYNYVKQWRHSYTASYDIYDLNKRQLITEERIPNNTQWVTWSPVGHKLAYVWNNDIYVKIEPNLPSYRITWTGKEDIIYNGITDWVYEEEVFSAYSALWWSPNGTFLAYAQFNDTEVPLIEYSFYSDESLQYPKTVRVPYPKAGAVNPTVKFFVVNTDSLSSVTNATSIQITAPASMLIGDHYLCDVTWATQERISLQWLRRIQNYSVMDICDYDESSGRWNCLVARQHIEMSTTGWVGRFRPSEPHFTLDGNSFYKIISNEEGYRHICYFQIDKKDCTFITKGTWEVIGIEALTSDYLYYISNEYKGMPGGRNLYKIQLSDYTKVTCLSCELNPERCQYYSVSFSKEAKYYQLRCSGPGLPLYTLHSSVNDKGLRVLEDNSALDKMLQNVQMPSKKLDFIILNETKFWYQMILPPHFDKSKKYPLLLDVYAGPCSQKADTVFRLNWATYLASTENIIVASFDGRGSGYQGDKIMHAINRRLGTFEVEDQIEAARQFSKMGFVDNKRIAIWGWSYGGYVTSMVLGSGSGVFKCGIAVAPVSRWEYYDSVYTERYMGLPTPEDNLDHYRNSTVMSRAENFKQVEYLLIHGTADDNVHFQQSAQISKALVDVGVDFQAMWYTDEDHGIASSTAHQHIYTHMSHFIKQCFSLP

For `CC(C)N(C)C(=O)n1cnc(S(=O)(=O)C2CC3CCC2C3)n1` (centres undefined), which ED50 [1] is on record?
The ED50 was greater than 50 mg/kg.

And the IC50 [2]?
The IC50 was 28 nM.

And the fraction unbound [3]?
The fraction unbound was 0.42.

What about the half-life [4] of the same compound?
The half-life was greater than 30 min.

And the Stability [5]?
Its Stability is “Unstable”.

What about the Intrinsic clearance [6] of the same compound?
The Intrinsic clearance was 1.6 mL/min/g.

And the IC50 [7]?
Its IC50 is “Not Active”.

And the Stability [8]?
Its Stability is “Unstable”.

And the Time [9]?
Its Time is 48 h.

What about the IC50 [10] of the same compound?
Its IC50 is 16 nM.

What about the “inhibition (INH)” value [11] of the same compound?
The value was “Not Active”.

And the solubility kinetic [12]?
The solubility kinetic was no less than 500 µM.

What about the Stability [13] of the same compound?
The Stability was “Stable”.

And the IC50 [14]?
The IC50 was greater than 100000 nM.

And the “log(ratio)” value [15]?
The value was 3.1.

And the IC50 [16]?
Its IC50 is 9 nM.

What about the Papp [17] of the same compound?
The Papp was greater than 30 ×10⁻⁶ cm/s.

What about the IC50 [18] of the same compound?
Its IC50 is 31600 nM.

What about the half-life [19] of the same compound?
The half-life was 3.8 min.

And the IC50 [20]?
Its IC50 is greater than 50000 nM.

And the IC50 [21]?
The IC50 was 49 nM.

What about the Activity [22] of the same compound?
The Activity was “Active”.

What does the source list for `COc1ccc(CN(C)C(=O)n2cnc(S(=O)(=O)[C@@H]3C[C@H]4CC[C@@H]3C4)n2)cc1`?
IC50 [7]: Not Active; Activity [23]: Active; ED50 [24]: 100 mg/kg; ED90 [24]: 150 mg/kg; IC50 [10]: 10 nM; solubility kinetic [12]: 125 µM (≈ 50.6 µg/mL); IC50 [14]: > 100000 nM; Drug uptake [25]: Not Active; Activity [26]: Active; Activity [27]: Active; half-life [19]: 22.6 min; Activity [22]: Active
